Measurements as given in ChEMBL document CHEMBL4257546, “Discovery of new FXR agonists based on 6-ECDCA binding properties by virtual screening and molecular docking” (Medchemcomm, 2018).
Active and inactive are the calls of the source.

Assays:
[1] = biological target: T1, Bile acid receptor (Homo sapiens) (UniProt Q96RI1); experiment: Transactivation of full-length FXR (unknown origin) expressed in HEK293 cells at 100 uM after 18 hrs by dual-glo luciferase reporter gene assay relative to CDCA; assay type: cell-based
T1 sequence (whole entry): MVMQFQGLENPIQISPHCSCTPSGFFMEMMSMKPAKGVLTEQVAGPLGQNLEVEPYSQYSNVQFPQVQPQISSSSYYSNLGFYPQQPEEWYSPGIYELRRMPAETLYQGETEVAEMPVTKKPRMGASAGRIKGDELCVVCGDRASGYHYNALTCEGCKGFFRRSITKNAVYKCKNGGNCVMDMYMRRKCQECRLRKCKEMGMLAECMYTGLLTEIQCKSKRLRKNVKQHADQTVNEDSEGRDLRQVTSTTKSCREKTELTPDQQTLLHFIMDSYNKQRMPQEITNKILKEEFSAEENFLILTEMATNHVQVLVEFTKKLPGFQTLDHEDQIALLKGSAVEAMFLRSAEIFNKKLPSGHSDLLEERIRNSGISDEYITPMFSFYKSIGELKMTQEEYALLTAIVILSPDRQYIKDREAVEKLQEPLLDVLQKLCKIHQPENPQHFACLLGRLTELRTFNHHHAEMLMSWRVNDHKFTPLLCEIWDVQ
Summary of the method: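 HEK293 cells co-transfected by calcium phosphate with full-length FXR expression plasmid, FXRE-driven firefly luciferase reporter and Renilla normalization vector. Compound added at 100 μM 6 h after transfection; dual luciferase read 18 h later. Firefly normalized to Renilla, expressed as fold activation over untreated cells, then as percent of maximal fold induction by CDCA. At least two separate experiments, triplicate assays.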

[2] = test system: HEK293; experiment: Effect on renilla luciferase expression in HEK293 cells at 100 uM after 18 hrs by dual-glo luciferase reporter gene assay; assay type: ADME, cell-based; conditions: human, hek293, 18 h
Summary of the method: (§1)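 HEK293 in DMEM with 10% FBS, 37 °C, 5% CO2; calcium phosphate co-transfection in serum-free medium with TK-FXRE-luc reporter (50 ng), Renilla vector (20 ng) and full-length FXR plasmid (30 ng) per well. Compounds added 6 h post-transfection, cells harvested 18 h later; Renilla luminescence (Dual-Glo) monitored as the cell-status control over 0.1–250 μM.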

[3] = biological target: T2, Bile acid receptor (Homo sapiens, UniProt Q96RI1); experiment: Transactivation of full-length FXR (unknown origin) expressed in HEK293 cells after 18 hrs by dual-glo luciferase reporter gene assay; assay type: cell-based
T2 sequence (Q96RI1 whole entry): T1 sequence (whole entry)

[4] = test system: HEK293; experiment: Cytotoxicity against HEK293 cells assessed as effect on renilla luciferase expression at 0.1 to 250 uM after 18 hrs by dual-glo luciferase reporter gene expression; assay type: cell-based; conditions: human, hek293, 18 h; summary of the method: as §1

Compound	Activity [1]	Efficacy [1]	EC50 [3]	Activity [2]	Activity [4]
Cc1cc(/N=N/Cc2ccccc2)nc(NS(=O)(=O)c2ccccc2Cl)n1	inactive			Non-Toxic	
Cc1nn(-c2ccccc2)c(N)c1C(O)(CC(=O)C(F)(F)F)C(F)(F)F (stereo unspecified)	inactive			Non-Toxic	
CCn1c(CNc2ccc(Cl)cc2)nnc1SCC(=O)NNC(=O)c1ccc(Cl)cc1	inactive			Non-Toxic	
CC1(CSc2cccc(C(=O)NCc3cccs3)c2)NC(=O)NC1=O (stereo unspecified)	inactive			Non-Toxic	
Cc1ccc([N+](=O)[O-])cc1NCC(=O)Nc1cc(C(F)(F)F)ccc1-n1cncn1	inactive			Non-Toxic	
CC(NS(=O)(=O)c1ccccc1F)C(=O)Cc1nc2ccccc2[nH]1 (stereo unspecified)	inactive			Non-Toxic	
COC(=O)/C=C/c1ccc(OCC(=O)NC2c3ccccc3-c3ccccc32)c(OC)c1	inactive			Non-Toxic	
COc1ccc(Nc2ccc(NC(=O)c3ccccc3NS(=O)(=O)c3cc(C)ccc3C)cc2)cc1	inactive			Non-Toxic	
CC(Sc1nnc(C2CCCC2)[nH]1)C(=O)Nc1sccc1C(N)=O (stereo unspecified)	inactive			Non-Toxic	
Nc1nc(CSc2nnnn2Cc2ccccc2)nc(Nc2ccccc2)n1	inactive			Non-Toxic	
COc1ccc(CN(C)C(=O)c2c[nH]c3ccccc23)cc1F	inactive			Non-Toxic	

More lines, main results first:

Activity [1]	Efficacy [1]	EC50 [3]	Compound	Activity [2]	Activity [4]
inactive			O=C(COc1ccccc1Cl)NNC(=O)c1cccc(NS(=O)(=O)c2ccc3c(c2)OCCCO3)c1	Non-Toxic	
	120%	4.33 µM	COc1cc([N+](=O)[O-])ccc1NC(=O)CNc1ccccc1N1CCCC1=O	Non-Toxic	Non-Toxic
inactive			O=C(Nc1ccccc1)Nc1ccccc1NS(=O)(=O)c1ccccc1	Non-Toxic	
inactive			CS(=O)(=O)N1CCC(NC(=O)CC(NC(N)=O)c2ccccc2F)CC1 (stereo unspecified)	Non-Toxic	
inactive			O=C(CN1CC(C(=O)N2CCCCC2)Oc2ccccc21)NC(=O)NCc1ccco1 (stereo unspecified)	Non-Toxic	
	60.3%	14.4 µM	CN(Cc1ccc(N2CCCCC2)cc1)C(=O)c1n[nH]c(=O)c2ccccc12	Non-Toxic	Non-Toxic
inactive			CCOC(=O)CC(c1ccc(F)cc1)C1CCN(C(=O)c2ccc([N+](=O)[O-])o2)CC1 (stereo unspecified)	Non-Toxic	
inactive			CNC(=O)C1CN(CC(=O)Nc2cc(C)c(Cl)cc2OC)c2ccccc2O1 (stereo unspecified)	Non-Toxic	
inactive			Cc1cc(CNC(=O)c2ccccc2SC2CCS(=O)(=O)C2)ccc1F (stereo unspecified)	Non-Toxic	
inactive			O=C(CN(Cc1ccc2c(c1)OCO2)C1CCCC1)Nc1cccc2ccccc12	Non-Toxic	
inactive			O=C(Nc1ccc(N2CCOCC2)cc1)c1ccccc1SC1CCS(=O)(=O)C1 (stereo unspecified)	Non-Toxic	
inactive			NC(=O)CSc1ccccc1NC(=O)Nc1ccc(Cl)c(Cl)c1	Non-Toxic	
inactive			NC(=O)CSc1ccccc1NCC(=O)Nc1ccc(Cl)cc1Cl	Non-Toxic	
	55.1%	5.99 µM	O=C(O)c1ccccc1-c1ccccc1C(=O)N1CCN(Cc2ccc3c(c2)OCO3)CC1	Non-Toxic	Non-Toxic
